Data reported in ChEMBL document CHEMBL1149647, “Structure-based design of TACE selective inhibitors: manipulations in the S1'-S3' pocket” (Bioorg Med Chem, 2007).

Experiments:
[1] = target: Matrix metalloproteinase-14 (Homo sapiens, UniProt P50281); test: Inhibition of human recombinant MMP14
Homo sapiens [2] = species: Homo sapiens; test: Selectivity for TACE over MMP13
Collagenase 3 = Collagenase 3 (Homo sapiens, UniProt P45452); test: Inhibition of human recombinant MMP13
Outline: (§1)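 Enzyme potency is expressed as IC50 in nM, reported as average ± SD.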

[3] = target: T1, Disintegrin and metalloproteinase domain-containing protein 17 (Homo sapiens, UniProt P78536); test: Inhibition of human TACE expressed in CHO cells by FRET assay; assay type: cell-based
T1 sequence (P78536 whole entry, the tested form may be a part): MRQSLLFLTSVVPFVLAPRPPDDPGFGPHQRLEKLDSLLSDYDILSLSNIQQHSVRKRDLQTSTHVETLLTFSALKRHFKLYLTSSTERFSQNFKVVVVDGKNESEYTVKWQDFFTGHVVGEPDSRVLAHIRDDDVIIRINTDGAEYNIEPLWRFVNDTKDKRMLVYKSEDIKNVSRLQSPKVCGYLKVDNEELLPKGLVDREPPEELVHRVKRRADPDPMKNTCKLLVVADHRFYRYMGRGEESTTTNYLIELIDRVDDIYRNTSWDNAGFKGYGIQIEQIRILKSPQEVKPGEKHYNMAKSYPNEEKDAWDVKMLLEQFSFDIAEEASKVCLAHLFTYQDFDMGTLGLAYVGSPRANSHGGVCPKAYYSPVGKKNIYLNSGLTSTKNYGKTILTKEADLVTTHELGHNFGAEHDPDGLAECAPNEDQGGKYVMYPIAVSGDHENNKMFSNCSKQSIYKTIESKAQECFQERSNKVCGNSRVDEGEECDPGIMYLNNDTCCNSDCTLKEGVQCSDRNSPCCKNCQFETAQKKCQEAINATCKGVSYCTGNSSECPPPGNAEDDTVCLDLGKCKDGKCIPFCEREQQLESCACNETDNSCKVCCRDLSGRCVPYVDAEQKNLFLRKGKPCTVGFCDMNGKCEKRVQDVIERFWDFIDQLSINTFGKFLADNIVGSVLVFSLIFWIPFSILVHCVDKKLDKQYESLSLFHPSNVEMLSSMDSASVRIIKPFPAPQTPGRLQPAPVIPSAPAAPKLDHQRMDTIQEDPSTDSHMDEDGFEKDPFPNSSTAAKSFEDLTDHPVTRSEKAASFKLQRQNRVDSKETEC

[4] = target: 72 kDa type IV collagenase (Homo sapiens, UniProt P08253); test: Inhibition of human recombinant MMP2; outline: as §1
Chain of 72 kDa type IV collagenase (P08253 whole entry, the tested form may be a part): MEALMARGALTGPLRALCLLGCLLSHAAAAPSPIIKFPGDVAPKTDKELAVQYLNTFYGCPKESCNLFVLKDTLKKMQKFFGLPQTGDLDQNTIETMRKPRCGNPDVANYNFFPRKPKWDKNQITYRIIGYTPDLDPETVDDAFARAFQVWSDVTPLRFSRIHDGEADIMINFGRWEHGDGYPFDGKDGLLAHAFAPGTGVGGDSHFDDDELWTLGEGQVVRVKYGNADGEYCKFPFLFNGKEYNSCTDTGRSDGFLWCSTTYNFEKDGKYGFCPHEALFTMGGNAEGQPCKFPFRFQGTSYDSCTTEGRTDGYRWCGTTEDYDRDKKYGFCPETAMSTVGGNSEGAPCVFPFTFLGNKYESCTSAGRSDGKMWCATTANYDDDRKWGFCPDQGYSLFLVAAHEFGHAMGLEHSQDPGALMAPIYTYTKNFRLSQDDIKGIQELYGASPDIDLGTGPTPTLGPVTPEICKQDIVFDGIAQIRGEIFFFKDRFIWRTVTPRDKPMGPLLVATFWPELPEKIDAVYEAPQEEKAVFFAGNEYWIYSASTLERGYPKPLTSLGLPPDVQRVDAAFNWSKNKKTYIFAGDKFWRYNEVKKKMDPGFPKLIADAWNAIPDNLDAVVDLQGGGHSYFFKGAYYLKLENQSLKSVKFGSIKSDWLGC

[5] = target: T1, Disintegrin and metalloproteinase domain-containing protein 17; test: Inhibition of human TACE in human whole blood
Homo sapiens [6] = species: Homo sapiens; test: Selectivity for TACE over MMP2
Mus musculus = test: Inhibition of LPS-induced TNFalpha production in BALB/CJ mouse at 25 mg/kg, po after 90 mins; assay type: functional; conditions: 1.5 h

SMILES	IC50 [1] [nM]	Selectivity ratio (Homo sapiens [2])	IC50 (Collagenase 3) [nM]	IC50 [3] [nM]	IC50 [4] [nM]	IC50 [5] [nM]	Selectivity ratio (Homo sapiens [6])	inhibition in vivo at 25 mg/kg (Mus musculus) [%]
CC#CCNc1ccc(S(=O)(=O)CC2(C(=O)NO)CCN(C(=O)c3ccccc3C)CC2)cc1	1000	499	584	2.5	46	4800	–	–
CC#CCNc1ccc(S(=O)(=O)CC2(C(=O)NO)CCN(Cc3ccncc3)CC2)cc1	4320	–	6880	6.4	1530	7200	–	–
CC#CCNc1ccc(S(=O)(=O)CC2(C(=O)NO)CCNCC2)cc1	–	–	–	64.5	–	–	–	–
CC#CCNc1ccc(S(=O)(=O)CC2(C(=O)NO)CCN(C(=O)N(CC)CC)CC2)cc1	3620	> 750	772	< 1	216	6400	–	–
CC#CCOc1ccc(S(=O)(=O)N2CCSC(C)(C)[C@@H]2C(=O)NO)cc1	–	–	–	–	–	300	–	–
CC(C)(C)OC(=O)N1CCC(CS(=O)(=O)c2ccc(NCC#CCO)cc2)(C(=O)NO)CC1	–	–	1040	10	334	25000	–	–
CC#CCNc1ccc(S(=O)(=O)CC2(C(=O)NO)CCN(C(=O)C(C)CC)CC2)cc1 (stereo not given)	7050	–	2480	3.5	1310	4900	–	–
CC#CCOc1ccc(S(=O)(=O)CC2(C(=O)NO)CCN(S(=O)(=O)C(C)C)CC2)cc1	3640	52	157	3	280	1500	93	–
CC#CCNc1ccc(S(=O)(=O)CC2(C(=O)NO)CCN(S(=O)(=O)C(C)C)CC2)cc1	–	–	2080	2	97	5000	–	–
CC#CCNc1ccc(S(=O)(=O)CC2(C(=O)NO)CCN(C(=O)C(C)C)CC2)cc1	4890	–	3200	2.3	513	3600	–	72
CC#CCOc1ccc(S(=O)(=O)CC2(C(=O)NO)CCN(C(=O)OC(C)(C)C)CC2)cc1	–	–	135	2	–	14000	–	–
CC#CC(C)(C)Oc1ccc(S(=O)(=O)CC2(C(=O)NO)CCN(S(=O)(=O)C(C)C)CC2)cc1	–	–	12000	27	> 1670	> 50000	–	–
CC#CC(C)Oc1ccc(S(=O)(=O)CC2(C(=O)NO)CCN(S(=O)(=O)C(C)C)CC2)cc1 (stereo not given)	–	720	2910	4	4180	31000	1000	–
CC#CCN(C)c1ccc(S(=O)(=O)CC2(C(=O)NO)CCN(C(=O)OC(C)(C)C)CC2)cc1	–	–	1600	3.3	–	> 50000	–	–
CC#CCNc1ccc(S(=O)(=O)N2CCSC(C)(C)[C@@H]2C(=O)NO)cc1	–	–	30	2.3	56	3500	–	–
CC#CCNc1ccc(S(=O)(=O)CC2(C(=O)NO)CCN(C(=O)OC(C)(C)C)CC2)cc1	2370	> 400	–	1.6	120	16000	–	–
